Activity calls are given as the source filed them. The rule behind the calls is not given here.
Key:
[1] = test system: Jurkat; experiment: Cell cycle arrest in human Jurkat cells assessed as decrease of cell population at S phase at 100 nM after 24 hrs using propidium iodide staining by flow cytometry; format: functional, cell-based
[2] = test system: HeLa; experiment: Induction of apoptosis in human HeLa cells assessed as increase in phospho-gammaH2AX expression at […] after 48 hrs by Western blot analysis; format: functional, cell-based
How it was run: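 HeLa treated for 24 or 48 h; whole-cell lysates run on SDS-PAGE and blotted for phospho-γH2AX (Ser139).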

[3] = test system: HeLa; experiment: Induction of apoptosis in human HeLa cells assessed as formation of large cells at 10 uM after 24 to 48 hrs using Giemsa's staining by microscopic analysis; format: functional, cell-based
How it was run: (§1)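 HeLa treated 48 h, Giemsa stained and examined by light microscopy at 60× magnification.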

[4] = test system: Jurkat; experiment: Cell cycle arrest in human Jurkat cells assessed as decrease of cell population at G1 phase at 1 to 100 nM after 24 hrs using propidium iodide staining by flow cytometry; format: functional, cell-based
[5] = test system: HeLa; experiment: Induction of morphological changes in human HeLa cells assessed as appearance of giant interphase with multiple nuclei of different sizes at 10 nM after 24 hrs using phalloidintetramethylrhodamine B isothiocyanate staining by microscopy; format: functional, cell-based
How it was run: (§2)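 HeLa cells were incubated with compound for 24 h. F-actin was stained with a phalloidin–tetramethylrhodamine B isothiocyanate conjugate and nuclei were counterstained with DAPI. Cells were then examined by fluorescence microscopy.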

[6] = test system: Jurkat; experiment: Cell cycle arrest in human Jurkat cells assessed as decrease of cell population at G1 phase at 1 to 100 nM after 48 hrs using propidium iodide staining by flow cytometry; format: functional, cell-based
[7] = biological target: Tubulin (Homo sapiens) (UniProt P68371+Q9H4B7+P0DPH7+P68366+Q13509+Q71U36+P04350+Q3ZCM7+P07437+P68363+Q9BQE3+Q6PEY2+Q13885+Q9BVA1+Q9BUF5); experiment: Induction of microtubule disassembly in human HeLa cells assessed as complete loss of microtubules at 100 nM after 24 hrs using DAPI-staining by fluorescence microscopy; format: cell-based
How it was run: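 HeLa cells were exposed to 10 or 100 nM compound for 24 or 48 h, then fixed. Microtubules were stained with FITC-conjugated anti-β-tubulin antibody and imaged by confocal/fluorescence microscopy at 60× magnification.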

[8] = Inhibition of bovine brain tubulin polymerization after 20 mins by turbidimetric analysis; parameters: species or system Bos taurus
How it was run: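 Purified tubulin at 10 μM was used for the assembly (polymerization) inhibition assay. IC50 is the concentration inhibiting assembly.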

[9] = test system: HeLa; experiment: Cell cycle arrest in human HeLa cells assessed as increase of cell population at G2/M phase at 1 to 100 nM after 48 hrs using propidium iodide staining by flow cytometry; format: functional, cell-based
[10] = test system: HeLa; experiment: Induction of cell cycle arrest at G2/M phase in human HeLa cells assessed as increase in cyclin B1 expression after 24 to 48 hrs by Western blot analysis; format: functional, cell-based
How it was run: (§3)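 Immunoblot of HeLa lysates after 24 or 48 h of compound treatment at the indicated concentrations. Probed for cyclin B1, p-Cdc2 Y15 and Cdc25c. Slower-migrating Cdc25c bands were taken as a change in phosphorylation.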

[11] = test system: HeLa; experiment: Induction of apoptosis in human HeLa cells assessed as abnormal mitotic figures at 100 uM after 24 to 48 hrs using Giemsa's staining by microscopic analysis; format: functional, cell-based; how it was run: as §1
[12] = test system: Jurkat; experiment: Induction of apoptosis in human Jurkat cells assessed as formation of large cytoplasmic vacuoles at 100 uM after 24 to 48 hrs using Giemsa's staining by microscopic analysis; format: functional, cell-based
How it was run: (§4)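 Giemsa staining, then light-microscope examination of cell morphology. HeLa and Jurkat cells were exposed to compound for 24 and 48 h. Magnification 60×.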

[13] = test system: HL-60; experiment: Antiproliferative activity against human HL60 cells assessed as growth inhibition after 72 hrs by MTT assay; format: functional, cell-based; conditions: HL-60, 72 h
[14] = test system: HeLa; experiment: Induction of apoptosis in human HeLa cells assessed as increase in mitochondrial ROS production at 100 nM after 48 hrs using hydroethidine staining by flow cytometry; format: functional, cell-based
[15] = test system: Jurkat; experiment: Induction of apoptosis in human Jurkat cells assessed as formation of large cells at 100 uM after 24 to 48 hrs using Giemsa's staining by microscopic analysis; format: functional, cell-based; how it was run: as §4
[16] = Antiproliferative activity against human vinblastine-resistant CEM/VBL100 cells overexpressing P-gp assessed as growth inhibition after 72 hrs by MTT assay; format: functional, cell-based; conditions: CEM/VBL100, 72 h
[17] = test system: HeLa; experiment: Induction of apoptosis in human HeLa cells assessed activation of caspase 9 at 10 to 100 nM after 48 hrs by Western blot analysis
[18] = test system: Jurkat; experiment: Induction of apoptosis in human Jurkat cells assessed as multinucleation at 100 uM after 24 to 48 hrs using Giemsa's staining by microscopic analysis; format: functional, cell-based; how it was run: as §4
[19] = test system: HeLa; experiment: Induction of morphological changes in human HeLa cells assessed as effect on arrangement and amount of F-actin at 10 nM after 24 hrs using phalloidintetramethylrhodamine B isothiocyanate staining by microscopy; format: functional, cell-based; how it was run: as §2
[20] = Antiproliferative activity against human taxol-resistant A549-T12 cells assessed as growth inhibition after 72 hrs by MTT assay; format: functional, cell-based; conditions: A549, 72 h
[21] = test system: HeLa; experiment: Induction of apoptosis in human HeLa cells assessed as DNA condensation at 100 uM after 24 to 48 hrs using Giemsa's staining by microscopic analysis; format: functional, cell-based; how it was run: as §1
[22] = test system: HeLa; experiment: Induction of morphological changes in human HeLa cells assessed as effect on arrangement and amount of F-actin at 100 nM after 24 hrs using phalloidintetramethylrhodamine B isothiocyanate staining by microscopy; format: functional, cell-based; how it was run: as §2
[23] = test system: Jurkat; experiment: Induction of apoptosis in human Jurkat cells assessed as DNA condensation at 10 uM after 24 to 48 hrs using Giemsa's staining by microscopic analysis; format: functional, cell-based; how it was run: as §4
[24] = test system: HeLa; experiment: Induction of apoptosis in human HeLa cells assessed as DNA condensation at 10 uM after 24 to 48 hrs using Giemsa's staining by microscopic analysis; format: functional, cell-based; how it was run: as §1
[25] = test system: LoVo; experiment: Fold resistance, ratio of IC50 for human doxorubicin-resistant LoVo cells overexpressing P-gp to IC50 for human LoVo cells; format: functional
How it was run: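 Fold resistance taken as the ratio of IC50 in the resistant line to IC50 in the parental line, each IC50 from dose-response curves of at least three independent experiments.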

[26] = test system: Jurkat; experiment: Antiproliferative activity against human Jurkat cells assessed as growth inhibition after 72 hrs by MTT assay; format: functional, cell-based
[27] = test system: HeLa; experiment: Cell cycle arrest in human HeLa cells assessed as decrease of cell population at G1 phase at 1 to 100 nM after 24 hrs using propidium iodide staining by flow cytometry; format: functional, cell-based
[28] = test system: HeLa; experiment: Induction of cell cycle arrest at G2/M phase in human HeLa cells assessed as decrease in Cdc25C expression at 100 nM after 48 hrs by Western blot analysis; format: functional, cell-based; how it was run: as §3
[29] = test system: CCRF-CEM; experiment: Antiproliferative activity against human CEM cells assessed as growth inhibition after 72 hrs by MTT assay; format: functional, cell-based
[30] = test system: Jurkat; experiment: Induction of apoptosis in human Jurkat cells assessed as multinucleation at 10 uM after 24 to 48 hrs using Giemsa's staining by microscopic analysis; format: functional, cell-based; how it was run: as §4
[31] = test system: Jurkat; experiment: Induction of apoptosis in human Jurkat cells assessed as DNA condensation at 100 uM after 24 to 48 hrs using Giemsa's staining by microscopic analysis; format: functional, cell-based; how it was run: as §4

CCOc1ccc(-c2sc(N)nc2-c2cc(OC)c(OC)c(OC)c2)cc1
Activity [1]: Active
Activity [2]: Active
Activity [3]: Active
Activity [4]: Active
Activity [5]: Active
Activity [6]: Active
Activity [7]: Active
IC50 [8]: 610 nM
Activity [9]: Active
Activity [10]: Dose-dependent effect
Activity [11]: Active
Activity [12]: Active
IC50 [13]: 0.9 nM
Activity [14]: Active
Activity [15]: Active
IC50 [16]: 0.8 nM
Activity [17]: inactive
Activity [18]: Active
Activity [19]: Active
IC50 [20]: 0.2 nM
Activity [21]: Active
Activity [22]: Active
Activity [23]: Active
Activity [24]: Active
Ratio IC50 [25]: 0.9
IC50 [26]: 0.14 nM
Activity [27]: Active
Activity [28]: Active
IC50 [29]: 0.9 nM
Activity [30]: Active
Activity [31]: Active

From ChEMBL document CHEMBL1799956, “Convergent synthesis and biological evaluation of 2-amino-4-(3',4',5'-trimethoxyphenyl)-5-aryl thiazoles as microtubule targeting agents” (J Med Chem, 2011)
